Assay results pooled from the literature.
Cell line: SK-MEL-2
Read-out: cell growth or viability

Compound	method	time	measurement	value
COc1ccc(-c2ccc(-c3ccc(C(=N)N)nc3)s2)cc1	SRB	–	GI50	2.05 µM
O=C(c1c(F)ccc(NS(=O)(=O)N2CC[C@@H](F)C2)c1F)c1c[nH]c2ncc(-c3cnc(C4CC4)nc3)cc12	ATP luminescence	72 h	IC50	> 20 µM
COc1ccc(C(=O)/C=C/c2ccccc2Br)cc1S(N)(=O)=O	SRB	48 h	GI50	14.5 µM
O=C1NCCc2[nH]c(-c3ccncc3)cc21	–	–	IC50	> 10 µM
COc1cccc(Oc2ccccc2NC(=O)CNC(=O)c2cccc3ccccc23)c1	SRB	48 h	GI50	0.182 µM
O=C1NC(=NCc2cccs2)S/C1=C\c1ccc2ncccc2c1	–	–	IC50	> 10 µM
COc1ccc(C(=O)/C=C/c2ccc(Cl)c(Cl)c2)cc1S(N)(=O)=O	SRB	48 h	GI50	5.6 µM
COc1ccc(-c2ccc(-c3ccc(C(=N)N)nc3)s2)cc1Cl	SRB	–	GI50	2.15 µM
